# From PubChem BioAssay
# Activity calls are given as the source filed them.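 Rule for the calls, unless noted: active = a full or partial loss of lipid-probe fluorescence in the fish gall bladder, intestine or both, judged by eye; inactive = no fluorescence loss, or compound toxic to the fish.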
# Biological target: Alpha-2C adrenergic receptor (Homo sapiens) (UniProt P18825)
# Assay: compounds altering alpha2C-coupled GIRK flux – cell-based, HEK293 alpha2C/GIRK1/2, thallium flux, primary screen (AID 624;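 active = fluorescence slope after compound addition differing from the mean of all screened samples at 99.7% confidence, in either direction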;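 note: slope of fluorescence ratio to pre-addition baseline per second over 15 to 24 s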)
# Conditions: thallium flux BTC fluorescence, at 10 µM, actives lie on both sides
# Alpha-2C adrenergic receptor (Homo sapiens), sequence (P18825 whole entry, looked up): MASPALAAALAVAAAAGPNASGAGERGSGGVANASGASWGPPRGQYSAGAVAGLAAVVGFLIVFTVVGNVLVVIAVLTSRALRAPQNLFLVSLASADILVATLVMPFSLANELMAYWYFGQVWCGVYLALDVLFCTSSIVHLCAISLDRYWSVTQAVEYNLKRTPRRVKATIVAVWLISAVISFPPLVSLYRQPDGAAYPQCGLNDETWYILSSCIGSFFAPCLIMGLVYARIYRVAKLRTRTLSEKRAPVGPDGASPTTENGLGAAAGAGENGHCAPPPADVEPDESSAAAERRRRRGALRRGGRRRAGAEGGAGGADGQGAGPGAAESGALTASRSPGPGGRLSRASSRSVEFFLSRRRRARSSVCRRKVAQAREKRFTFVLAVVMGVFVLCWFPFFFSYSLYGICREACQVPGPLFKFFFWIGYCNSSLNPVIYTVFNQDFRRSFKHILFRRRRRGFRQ
row,SMILES,slope
1,N#CC1=C(SCc2ccccc2)NC2=C(C(=O)CCC2)C1c1ccc2c(c1)OCO2 (stereo not given),0.0074 (inactive)
2,CC(=O)C1=C(O)C(=O)N(c2cccc(C(=O)O)c2)C1c1ccccc1F (stereo not given),0.00649 (inactive)
3,Cc1[nH]nc2cn[nH]c12,0.00413 (inactive)
4,CCCCOc1ccc(CSC(CC(=O)O)C(=O)O)cc1 (stereo not given),0.00541 (inactive)
5,O=S(=O)(c1ccccc1)N1CCC(N2CCCCCC2)CC1,0.00532 (inactive)
6,COc1cccc(C2/C(=C(\O)c3ccc4c(c3)OCCO4)C(=O)C(=O)N2CCN(C)C)c1 (stereo not given),0.00546 (inactive)
7,CC1(C)CC(=O)C(C=NCC(O)c2ccccc2)=C(O)C1 (stereo not given),0.00522 (inactive)
8,Cc1ccccc1C(=O)c1ccc2c(c1)n(C)c(=O)n2C,0.00384 (inactive)
9,COC(=O)C(NC(C)=O)(Nc1ccc(Br)cc1)C(=O)OC,0.00456 (inactive)
10,CCOC(=O)CSc1nc(N)c(C#N)c(-c2ccc(OC)cc2)c1C#N,0.00551 (inactive)
11,COc1cccc(/C(O)=C2/C(=O)C(=O)N(CCCN(C)C)C2c2cccc(Cl)c2)c1 (stereo not given),0.00508 (inactive)
12,O=C(O)CC(NCc1ccco1)C(=O)OCC1CCCO1 (stereo not given),0.00498 (inactive)
13,CNc1oc(-c2ccc(Cl)cc2)nc1C#N,0.00621 (inactive)
14,O=C(O)CCCC(=O)Nc1ccn(-c2ccccc2)n1,0.00622 (inactive)
15,CCOC(=O)C1=C(C)N=C2SC(C)C(=O)N2C1c1ccc(OC(C)=O)c(OC)c1 (stereo not given),0.00549 (inactive)
16,CCOc1cccc(-c2nn3c(-c4ccco4)nnc3s2)c1,0.00461 (inactive)
17,COc1ccc(/C(O)=C2/C(=O)C(=O)N(c3ncccn3)C2c2ccc(OC)c(OC)c2)cc1 (stereo not given),0.0049 (inactive)
18,COc1cccc2c(=O)c(SC(F)(F)C(F)C(F)(F)F)c(C)[nH]c12 (stereo not given),0.00581 (inactive)
19,COc1ccccc1N(O)C1CC(=O)N(c2ccc(F)cc2)C1=O (stereo not given),0.00806 (inactive)
20,CC1CN(C2CCN(S(=O)(=O)c3ccccc3)CC2)CC(C)O1 (stereo not given),0.00481 (inactive)

row,SMILES,slope
1,CC(C)OC(=O)c1nn2c(C(F)(F)F)cc(-c3ccc(Br)o3)nc2c1Br,0.00144 (inactive)
2,O=S(=O)(c1ccc(Cl)cc1)N1CCC(N2CCCCCC2)CC1,0.0047 (inactive)
3,CCCCNC(=O)N1CCOCCOCCN(C(=O)NCCCC)CCOCCOCC1,0.00599 (inactive)
4,C=CCc1c(C)c(C#N)c2nc3ccccc3n2c1N1CCN(C)CC1,0.00524 (inactive)
5,COc1ccc(C2=Nn3c(nnc3-c3ccccn3)SC2)cc1,0.0069 (inactive)
6,COC(=O)c1nn2c(C(F)(F)F)cc(-c3ccc(Br)o3)nc2c1Br,0.00401 (inactive)
7,Cc1cc(C)nc(N(C#N)CC(=O)N(c2ccccc2)C(C)C)n1,0.00548 (inactive)
8,CC1(C)CC(N(Cc2ccco2)C(=O)Cc2ccccc2)CCO1 (stereo not given),0.00539 (inactive)
9,O=C(c1ccc(=O)oc1)N1CCOCC1,0.0053 (inactive)
10,CCOC(=O)C1CCCN(c2nc3ccccc3nc2C(C#N)C(=O)OCCOC)C1 (stereo not given),0.0042 (inactive)
11,COC(=O)CSc1nc(N)c2c3c(sc2n1)CCCC3,0.00567 (inactive)
12,Cc1c(C(Nc2ccccn2)c2ccccc2)c(=O)n(-c2ccccc2)n1C (stereo not given),0.00524 (inactive)
13,CSc1nc(N)nc(SCC(=O)OC(C)C)c1C#N,0.00629 (inactive)
14,CCOC(=O)c1c(CNCCN(CC)CC)n(C)c2cc(Br)c(OC)cc12,0.00617 (inactive)
15,COc1ccc(/C(O)=C2/C(=O)C(=O)N(CCCN(C)C)C2c2ccccc2)cc1OC (stereo not given),0.00558 (inactive)
16,Nc1nnc(CSc2ccc(Cl)cc2)s1,0.00734 (inactive)
17,Fc1ccc2[nH]c3c(N4CCN(C5CCCCC5)CC4)ncnc3c2c1,0.00383 (inactive)
18,COC(=O)C(NC(C)=O)(Nc1ccccc1)C(=O)OC,0.00504 (inactive)
19,CN(C)C/C(Cl)=C(\Cl)c1ccccc1,0.00503 (inactive)
20,Cc1[nH]c2ccc3c(ncn3CCC#N)c2c1C,0.00512 (inactive)

# Tested on: not listed separately
# Assay: inhibitors of larval lipid processing in zebrafish, primary screen, whole organism, PED6 fluorescence, gall bladder and intestine (AID 686);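 note: larvae 5 to 7 days old with five fish per well; signal comes from phospholipase A2 cleavage of quenched PED6 carried via bile; overnight exposure to compound and PED6 before scoring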
# Conditions: Zebrafish larvae PED6 lipid processing, fluorescence scoring; screened at 20 µM (by protocol)
# How it was run: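 Also added: quenched phospholipase substrate PED6, 100 nM final, ingested by larvae; System: zebrafish larvae, 5-7 d; Quantity: 5 larvae per well; Compound: 20 µM single dose; Schedule: overnight compound and PED6 incubation; Read-out: visual per-well fluorescence inhibition score; Measured by: By-eye fluorescence microscopy; Medium: E3.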
row,SMILES,outcome
1,N#CC1=C(SCc2ccccc2)NC2=C(C(=O)CCC2)C1c1ccc2c(c1)OCO2 (stereo not given),inactive
2,CC(=O)C1=C(O)C(=O)N(c2cccc(C(=O)O)c2)C1c1ccccc1F (stereo not given),inactive
3,Cc1[nH]nc2cn[nH]c12,inactive
4,CCCCOc1ccc(CSC(CC(=O)O)C(=O)O)cc1 (stereo not given),inactive
5,O=S(=O)(c1ccccc1)N1CCC(N2CCCCCC2)CC1,inactive
6,COc1cccc(C2/C(=C(\O)c3ccc4c(c3)OCCO4)C(=O)C(=O)N2CCN(C)C)c1 (stereo not given),inactive
7,CC1(C)CC(=O)C(C=NCC(O)c2ccccc2)=C(O)C1 (stereo not given),inactive
8,Cc1ccccc1C(=O)c1ccc2c(c1)n(C)c(=O)n2C,inactive
9,COC(=O)C(NC(C)=O)(Nc1ccc(Br)cc1)C(=O)OC,inactive
10,CCOC(=O)CSc1nc(N)c(C#N)c(-c2ccc(OC)cc2)c1C#N,inactive
11,COc1cccc(/C(O)=C2/C(=O)C(=O)N(CCCN(C)C)C2c2cccc(Cl)c2)c1 (stereo not given),inactive
12,O=C(O)CC(NCc1ccco1)C(=O)OCC1CCCO1 (stereo not given),inactive
13,CNc1oc(-c2ccc(Cl)cc2)nc1C#N,inactive
14,O=C(O)CCCC(=O)Nc1ccn(-c2ccccc2)n1,inactive
15,CCOC(=O)C1=C(C)N=C2SC(C)C(=O)N2C1c1ccc(OC(C)=O)c(OC)c1 (stereo not given),inactive
16,CCOc1cccc(-c2nn3c(-c4ccco4)nnc3s2)c1,inactive
17,COc1ccc(/C(O)=C2/C(=O)C(=O)N(c3ncccn3)C2c2ccc(OC)c(OC)c2)cc1 (stereo not given),inactive
18,COc1cccc2c(=O)c(SC(F)(F)C(F)C(F)(F)F)c(C)[nH]c12 (stereo not given),inactive
19,COc1ccccc1N(O)C1CC(=O)N(c2ccc(F)cc2)C1=O (stereo not given),inactive
20,CC1CN(C2CCN(S(=O)(=O)c3ccccc3)CC2)CC(C)O1 (stereo not given),inactive

row,SMILES,outcome
1,CC(C)OC(=O)c1nn2c(C(F)(F)F)cc(-c3ccc(Br)o3)nc2c1Br,inactive
2,O=S(=O)(c1ccc(Cl)cc1)N1CCC(N2CCCCCC2)CC1,inactive
3,CCCCNC(=O)N1CCOCCOCCN(C(=O)NCCCC)CCOCCOCC1,inactive
4,C=CCc1c(C)c(C#N)c2nc3ccccc3n2c1N1CCN(C)CC1,inactive
5,COc1ccc(C2=Nn3c(nnc3-c3ccccn3)SC2)cc1,inactive
6,COC(=O)c1nn2c(C(F)(F)F)cc(-c3ccc(Br)o3)nc2c1Br,inactive
7,Cc1cc(C)nc(N(C#N)CC(=O)N(c2ccccc2)C(C)C)n1,inactive
8,CC1(C)CC(N(Cc2ccco2)C(=O)Cc2ccccc2)CCO1 (stereo not given),inactive
9,O=C(c1ccc(=O)oc1)N1CCOCC1,inactive
10,CCOC(=O)C1CCCN(c2nc3ccccc3nc2C(C#N)C(=O)OCCOC)C1 (stereo not given),active; weak signal in gallbladder and intestine
11,COC(=O)CSc1nc(N)c2c3c(sc2n1)CCCC3,inactive
12,Cc1c(C(Nc2ccccn2)c2ccccc2)c(=O)n(-c2ccccc2)n1C (stereo not given),inactive
13,CSc1nc(N)nc(SCC(=O)OC(C)C)c1C#N,inactive
14,CCOC(=O)c1c(CNCCN(CC)CC)n(C)c2cc(Br)c(OC)cc12,inactive
15,COc1ccc(/C(O)=C2/C(=O)C(=O)N(CCCN(C)C)C2c2ccccc2)cc1OC (stereo not given),inactive
16,Nc1nnc(CSc2ccc(Cl)cc2)s1,inactive
17,Fc1ccc2[nH]c3c(N4CCN(C5CCCCC5)CC4)ncnc3c2c1,inactive
18,COC(=O)C(NC(C)=O)(Nc1ccccc1)C(=O)OC,inactive
19,CN(C)C/C(Cl)=C(\Cl)c1ccccc1,inactive
20,Cc1[nH]c2ccc3c(ncn3CCC#N)c2c1C,inactive
